This note sets out measurements from ChEMBL document CHEMBL2331119 (Bioorg Med Chem Lett, 2013).

The source made the active and inactive calls. The calls are words filed in the database; no cut-off is given here.

For test [1], the target named is T1, Sodium-dependent serotonin transporter (Homo sapiens, UniProt P31645). In kind it is cell-based, COS-7.
Target sequence in this assay (P31645 whole entry): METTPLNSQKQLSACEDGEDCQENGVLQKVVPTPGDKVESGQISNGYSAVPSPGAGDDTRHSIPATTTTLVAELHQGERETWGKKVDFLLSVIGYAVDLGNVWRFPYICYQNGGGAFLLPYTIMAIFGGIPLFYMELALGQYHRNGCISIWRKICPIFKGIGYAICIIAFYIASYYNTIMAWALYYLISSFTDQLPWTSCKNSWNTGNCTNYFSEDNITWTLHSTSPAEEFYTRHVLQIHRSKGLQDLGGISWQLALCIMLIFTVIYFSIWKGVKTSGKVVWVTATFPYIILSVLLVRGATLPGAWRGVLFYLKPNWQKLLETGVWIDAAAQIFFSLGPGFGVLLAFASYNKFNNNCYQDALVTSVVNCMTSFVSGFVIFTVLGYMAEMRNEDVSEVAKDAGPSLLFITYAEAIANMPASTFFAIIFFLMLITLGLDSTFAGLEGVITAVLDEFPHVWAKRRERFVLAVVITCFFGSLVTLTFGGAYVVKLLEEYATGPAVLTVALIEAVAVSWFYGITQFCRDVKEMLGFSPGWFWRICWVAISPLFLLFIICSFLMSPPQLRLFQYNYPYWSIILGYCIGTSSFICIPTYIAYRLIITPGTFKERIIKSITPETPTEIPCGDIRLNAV
The target of test [2] is Sodium-dependent noradrenaline transporter (Homo sapiens, UniProt P23975). Nature of the test: Inhibition of [3H]dopamine uptake at human NET expressed in COS7 cells after 5 mins by beta-counting. The class given is cell-based, COS-7.
Sodium-dependent noradrenaline transporter, sequence (P23975 whole entry): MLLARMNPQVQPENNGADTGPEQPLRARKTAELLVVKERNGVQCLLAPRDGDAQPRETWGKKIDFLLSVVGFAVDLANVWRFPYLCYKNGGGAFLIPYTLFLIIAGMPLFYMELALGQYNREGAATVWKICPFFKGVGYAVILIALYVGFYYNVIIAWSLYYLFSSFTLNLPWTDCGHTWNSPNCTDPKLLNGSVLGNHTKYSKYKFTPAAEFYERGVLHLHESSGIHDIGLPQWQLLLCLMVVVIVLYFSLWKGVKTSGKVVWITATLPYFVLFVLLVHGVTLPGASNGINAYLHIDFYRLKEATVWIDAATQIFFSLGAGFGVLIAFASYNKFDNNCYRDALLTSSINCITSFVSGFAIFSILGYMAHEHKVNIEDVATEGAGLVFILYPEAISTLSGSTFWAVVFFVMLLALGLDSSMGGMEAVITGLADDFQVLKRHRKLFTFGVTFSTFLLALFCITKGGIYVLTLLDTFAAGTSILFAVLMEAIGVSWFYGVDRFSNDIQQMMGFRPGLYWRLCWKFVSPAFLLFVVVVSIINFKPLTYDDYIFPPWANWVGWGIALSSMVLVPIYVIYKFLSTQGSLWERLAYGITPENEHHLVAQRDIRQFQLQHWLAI
Test [3] deals with Sodium-dependent dopamine transporter (Homo sapiens, UniProt Q01959). Description: Inhibition of [3H]dopamine uptake at human DAT expressed in COS7 cells after 3 mins by beta-counting. The class given is cell-based, COS-7.
Sodium-dependent dopamine transporter, sequence (Q01959 whole entry): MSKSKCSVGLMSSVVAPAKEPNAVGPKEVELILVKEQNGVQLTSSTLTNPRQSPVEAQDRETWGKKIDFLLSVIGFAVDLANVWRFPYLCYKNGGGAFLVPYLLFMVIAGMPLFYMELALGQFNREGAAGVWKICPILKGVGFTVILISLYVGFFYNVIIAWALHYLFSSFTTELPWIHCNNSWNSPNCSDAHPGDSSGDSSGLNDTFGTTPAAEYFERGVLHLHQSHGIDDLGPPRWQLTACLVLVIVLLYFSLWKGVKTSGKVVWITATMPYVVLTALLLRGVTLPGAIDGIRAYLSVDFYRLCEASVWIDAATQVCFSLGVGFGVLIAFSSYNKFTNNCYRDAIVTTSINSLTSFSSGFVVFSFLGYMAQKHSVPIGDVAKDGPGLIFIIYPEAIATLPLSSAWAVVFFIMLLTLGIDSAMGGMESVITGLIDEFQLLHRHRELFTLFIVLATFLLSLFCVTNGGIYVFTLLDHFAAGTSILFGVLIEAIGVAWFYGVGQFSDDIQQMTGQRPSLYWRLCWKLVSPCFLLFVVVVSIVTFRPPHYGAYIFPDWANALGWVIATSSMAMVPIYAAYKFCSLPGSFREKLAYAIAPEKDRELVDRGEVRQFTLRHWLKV
For test [4], the system named is COS-7. Description: Ratio of Ki for human NET expressed in COS7 cells to Ki for human SERT expressed in COS7 cells. In kind it is cell-based.
The test system of test [5] is COS-7. Nature of the test: Ratio of Ki for human DAT expressed in COS7 cells to Ki for human SERT expressed in COS7 cells. The class given is cell-based.
The target of test [6] is T1, Sodium-dependent serotonin transporter. Nature of the test: Binding affinity to EGFP fused human SERT expressed in HEK293 cells after 1 hr by confocal microscopy in presence of paroxetine. In kind it is cell-based. A digest of the protocol:
(§1)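 Live HEK293 cells stably expressing EGFP-hSERT were incubated 1 h at 37°C with 20 nM rhodamine-labeled ligand. […] Confocal microscopy scored red-channel fluorescence at the cell surface against EGFP (green) distribution. Images are representative of more than 3 individual experiments.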
Target sequence in this assay (P31645 whole entry, looked up): as the sequence (P31645 whole entry) above

The target is the same in test [7]. Description: Binding affinity to EGFP fused human SERT expressed in HEK293 cells after 1 hr by confocal microscopy in presence of S-citalopram. In kind it is cell-based. Summed up: as §1
Target sequence in this assay (P31645 whole entry, looked up): as the sequence (P31645 whole entry) above
The target is the same in test [8]. Nature of the test: Binding affinity to EGFP fused human SERT expressed in HEK293 cells after 1 hr by confocal microscopy. In kind it is cell-based. A digest of the protocol: as §1
Target sequence in this assay (P31645 whole entry, looked up): as the sequence (P31645 whole entry) above
The target is the same in test [9]. Nature of the test: Binding affinity to EGFP fused human SERT expressed in HEK293 cells after 1 hr by confocal microscopy in presence of 5-HT. In kind it is cell-based. Summed up: as §1
Target sequence in this assay (P31645 whole entry, looked up): as the sequence (P31645 whole entry) above

`CN(C)CCCC1(c2ccc(F)cc2)OCc2cc(-c3cccc(N)c3)ccc21` (stereo not drawn): the Ki – broadly, a dissociation constant, usually derived from enzyme kinetics or from competition with a known ligand – in test [1] worked out at 390 nM.

Consider `CCN(CC)c1ccc2c(-c3ccc(S(=O)(=O)NCCCCCC(=O)NCCN4[C@@H]5CC[C@@H]4[C@@H](C(=O)OC)[C@@H](c4ccc(Cl)c(Cl)c4)C5)cc3S(=O)(=O)[O-])c3ccc(=[N+](CC)CC)cc-3oc2c1`, for which the Ki is 392 nM in test [1], 194 nM in [2] and 62 nM in [3].

For the compound `CCN(CC)c1ccc2c(-c3ccc(S(=O)(=O)NCCCCCC(=O)NCCC(=O)Nc4cccc(-c5ccc6c(c5)COC6(CCCN(C)C)c5ccc(F)cc5)c4)cc3S(=O)(=O)[O-])c3ccc(=[N+](CC)CC)cc-3oc2c1` (stereo not drawn), the Ratio Ki with COS-7 [4] and in the test on COS-7 [5] was 50 in each case. The Ki in test [1] was determined as 225 nM; in [2], 11800 nM; in [3], 10900 nM. For the same compound, the result in test [6], in [7] and in test [9] was inactive. Also, the result in [8] was Active.
